Source: ChEMBL document CHEMBL1156310, “Stepwise synthesis of oligonucleotide-peptide conjugates containing guanidinium and lipophilic groups in their 3'-termini” (Bioorg Med Chem Lett, 2010)

Assays:
SH-SY5Y [1] = experiment: Antisense activity in human SH-SY5Y cells assessed as inhibition of luciferase gene expression at 60 nM after 22 hrs by luminometry in the presence of lipofectamine 2000; format: functional
In short: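 SH-SY5Y cells cotransfected via Lipofectamine 2000 with Renilla (target) and firefly (internal control) luciferase plasmids plus phosphorothioate ASO derivatives at 60 nM, targeting Renilla mRNA site 21-38; scrambled sequences as controls. Read-out: Renilla luciferase inhibition normalized to firefly.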

SH-SY5Y [2] = experiment: Antisense activity in human SH-SY5Y cells assessed as inhibition of luciferase gene expression at 300 nM after 22 hrs by luminometry; format: functional; parameters: scale not given: the % may be the effect or the level left
In short: (§1)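 Dual-luciferase plasmids (Renilla target, firefly internal control) transfected into SH-SY5Y; after 3 h, medium replaced with fresh medium containing ASO-peptide conjugates (150, 200, 300 nM) without Lipofectamine 2000. Luciferase activities measured 22 h after transfection; knockdown expressed as inhibition of Renilla expression. Phosphorothioate ASO targets Renilla mRNA 21-38 site.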

SH-SY5Y [3] = experiment: Cellular uptake in human SH-SY5Y cells at 300 nM after 22 hrs by dual leucifearse reporter assay; format: ADME, cell-based; details: 0.3 µM; in short: as §1

For `Cc1cn([C@H]2C[C@H](OP(O)(=S)OC[C@H]3O[C@@H](n4cc(C)c(=O)[nH]c4=O)C[C@@H]3OP(O)(=S)OC[C@H]3O[C@@H](n4cnc5c(=O)[nH]c(N)nc54)[C@H](O)[C@@H]3OP(O)(=S)OC[C@H]3O[C@@H](n4cc(C)c(=O)[nH]c4=O)C[C@@H]3OP(O)(=S)OC[C@H]3O[C@@H](n4cc(C)c(=O)[nH]c4=O)C[C@@H]3OP(O)(=S)OC[C@H]3O[C@@H](n4cc(C)c(=O)[nH]c4=O)C[C@@H]3OP(O)(=S)OC[C@H]3O[C@@H](n4ccc(N)nc4=O)[C@H](O)[C@@H]3OP(O)(=S)OC[C@H]3O[C@@H](n4ccc(N)nc4=O)[C@H](O)[C@@H]3OP(O)(=S)OC[C@H]3O[C@@H](n4cc(C)c(=O)[nH]c4=O)C[C@@H]3OP(O)(=S)OC[C@H]3O[C@@H](n4cc(C)c(=O)[nH]c4=O)C[C@@H]3OP(O)(=S)OC[C@H]3O[C@@H](n4cc(C)c(=O)[nH]c4=O)C[C@@H]3OP(O)(=S)OC[C@H]3O[C@@H](n4cnc5c(=O)[nH]c(N)nc54)[C@H](O)[C@@H]3OP(O)(=S)OC[C@H]3O[C@@H](n4ccc(N)nc4=O)[C@H](O)[C@@H]3O)[C@@H](COP(O)(=S)O[C@H]3[C@@H](O)[C@H](n4ccc(N)nc4=O)O[C@@H]3COP(O)(=S)O[C@H]3C[C@H](n4cc(C)c(=O)[nH]c4=O)O[C@@H]3COP(O)(=S)O[C@H]3[C@@H](O)[C@H](n4cnc5c(=O)[nH]c(N)nc54)O[C@@H]3COP(O)(=S)O[C@H]3[C@@H](O)[C@H](n4cnc5c(=O)[nH]c(N)nc54)O[C@@H]3COP(O)(=S)O[C@H]3[C@@H](O)[C@H](n4cnc5c(N)ncnc54)O[C@@H]3COP(O)(=S)OCCCC(=O)N[C@H](CCCCNC(=N)N)C(=O)N[C@@H](CCCCNC(N)N)C(=O)N[C@H](CCCCNC(=N)N)C(=O)N[C@@H](CCCCNC(=N)N)C(=O)N[C@H](CCCCNC(=N)N)C(=O)N[C@@H](CCCCNC(=N)N)C(=O)N[C@H](CCCCNC(=N)N)C(=O)N[C@@H](CCCCNC(=N)N)C(=O)NCCCCCCO)O2)c(=O)[nH]c1=O` (some centres undefined), the inhibition at 0.06 µM (SH-SY5Y [1]) was 66%, the Activity (SH-SY5Y [2]) was 28% and the Drug uptake (SH-SY5Y [3]) was 28%.
`Cc1cn([C@H]2C[C@H](OP(O)(=S)OC[C@H]3O[C@@H](n4cc(C)c(=O)[nH]c4=O)C[C@@H]3OP(O)(=S)OC[C@H]3O[C@@H](n4cnc5c(=O)[nH]c(N)nc54)[C@H](O)[C@@H]3OP(O)(=S)OC[C@H]3O[C@@H](n4cc(C)c(=O)[nH]c4=O)C[C@@H]3OP(O)(=S)OC[C@H]3O[C@@H](n4cc(C)c(=O)[nH]c4=O)C[C@@H]3OP(O)(=S)OC[C@H]3O[C@@H](n4cc(C)c(=O)[nH]c4=O)C[C@@H]3OP(O)(=S)OC[C@H]3O[C@@H](n4ccc(N)nc4=O)[C@H](O)[C@@H]3OP(O)(=S)OC[C@H]3O[C@@H](n4ccc(N)nc4=O)[C@H](O)[C@@H]3OP(O)(=S)OC[C@H]3O[C@@H](n4cc(C)c(=O)[nH]c4=O)C[C@@H]3OP(O)(=S)OC[C@H]3O[C@@H](n4cc(C)c(=O)[nH]c4=O)C[C@@H]3OP(O)(=S)OC[C@H]3O[C@@H](n4cc(C)c(=O)[nH]c4=O)C[C@@H]3OP(O)(=S)OC[C@H]3O[C@@H](n4cnc5c(=O)[nH]c(N)nc54)[C@H](O)[C@@H]3OP(O)(=S)OC[C@H]3O[C@@H](n4ccc(N)nc4=O)[C@H](O)[C@@H]3O)[C@@H](COP(O)(=S)O[C@H]3[C@@H](O)[C@H](n4ccc(N)nc4=O)O[C@@H]3COP(O)(=S)O[C@H]3C[C@H](n4cc(C)c(=O)[nH]c4=O)O[C@@H]3COP(O)(=S)O[C@H]3[C@@H](O)[C@H](n4cnc5c(=O)[nH]c(N)nc54)O[C@@H]3COP(O)(=S)O[C@H]3[C@@H](O)[C@H](n4cnc5c(=O)[nH]c(N)nc54)O[C@@H]3COP(O)(=S)O[C@H]3[C@@H](O)[C@H](n4cnc5c(N)ncnc54)O[C@@H]3COP(O)(=S)OCCCC(=O)N[C@H](CCCCNC(=N)N)C(=O)N[C@@H](CCCCNC(=N)N)C(=O)N[C@H](CCCCNC(=N)N)C(=O)N[C@@H](CCCCNC(=N)N)C(=O)NCCCCCCO)O2)c(=O)[nH]c1=O` (some centres undefined) gave an inhibition at 0.06 µM (SH-SY5Y [1]) of 57% and a Drug uptake (SH-SY5Y [3]) of 21%.
With `Cc1cn([C@H]2C[C@H](OP(O)(=S)OC[C@H]3O[C@@H](n4cc(C)c(=O)[nH]c4=O)C[C@@H]3OP(O)(=S)OC[C@H]3O[C@@H](n4cnc5c(=O)[nH]c(N)nc54)[C@H](O)[C@@H]3OP(O)(=S)OC[C@H]3O[C@@H](n4cc(C)c(=O)[nH]c4=O)C[C@@H]3OP(O)(=S)OC[C@H]3O[C@@H](n4cc(C)c(=O)[nH]c4=O)C[C@@H]3OP(O)(=S)OC[C@H]3O[C@@H](n4cc(C)c(=O)[nH]c4=O)C[C@@H]3OP(O)(=S)OC[C@H]3O[C@@H](n4ccc(N)nc4=O)[C@H](O)[C@@H]3OP(O)(=S)OC[C@H]3O[C@@H](n4ccc(N)nc4=O)[C@H](O)[C@@H]3OP(O)(=S)OC[C@H]3O[C@@H](n4cc(C)c(=O)[nH]c4=O)C[C@@H]3OP(O)(=S)OC[C@H]3O[C@@H](n4cc(C)c(=O)[nH]c4=O)C[C@@H]3OP(O)(=S)OC[C@H]3O[C@@H](n4cc(C)c(=O)[nH]c4=O)C[C@@H]3OP(O)(=S)OC[C@H]3O[C@@H](n4cnc5c(=O)[nH]c(N)nc54)[C@H](O)[C@@H]3OP(O)(=S)OC[C@H]3O[C@@H](n4ccc(N)nc4=O)[C@H](O)[C@@H]3O)[C@@H](COP(O)(=S)O[C@H]3[C@@H](O)[C@H](n4ccc(N)nc4=O)O[C@@H]3COP(O)(=S)O[C@H]3C[C@H](n4cc(C)c(=O)[nH]c4=O)O[C@@H]3COP(O)(=S)O[C@H]3[C@@H](O)[C@H](n4cnc5c(=O)[nH]c(N)nc54)O[C@@H]3COP(O)(=S)O[C@H]3[C@@H](O)[C@H](n4cnc5c(=O)[nH]c(N)nc54)O[C@@H]3COP(O)(=S)O[C@H]3[C@@H](O)[C@H](n4cnc5c(N)ncnc54)O[C@@H]3COP(O)(=S)OCCCC(=O)N[C@H](CCCCN)C(=O)N[C@@H](CCCCN)C(=O)N[C@H](CCCCN)C(=O)N[C@@H](CCCCN)C(=O)NCCCCCCO)O2)c(=O)[nH]c1=O` (some centres undefined) the inhibition at 0.06 µM (SH-SY5Y [1]) was 57% and the Drug uptake (SH-SY5Y [3]) was 15%.
Compound `Cc1cn([C@H]2C[C@H](OP(O)(=S)OC[C@H]3O[C@@H](n4cc(C)c(=O)[nH]c4=O)C[C@@H]3OP(O)(=S)OC[C@H]3O[C@@H](n4cnc5c(=O)[nH]c(N)nc54)[C@H](O)[C@@H]3OP(O)(=S)OC[C@H]3O[C@@H](n4cc(C)c(=O)[nH]c4=O)C[C@@H]3OP(O)(=S)OC[C@H]3O[C@@H](n4cc(C)c(=O)[nH]c4=O)C[C@@H]3OP(O)(=S)OC[C@H]3O[C@@H](n4cc(C)c(=O)[nH]c4=O)C[C@@H]3OP(O)(=S)OC[C@H]3O[C@@H](n4ccc(N)nc4=O)[C@H](O)[C@@H]3OP(O)(=S)OC[C@H]3O[C@@H](n4ccc(N)nc4=O)[C@H](O)[C@@H]3OP(O)(=S)OC[C@H]3O[C@@H](n4cc(C)c(=O)[nH]c4=O)C[C@@H]3OP(O)(=S)OC[C@H]3O[C@@H](n4cc(C)c(=O)[nH]c4=O)C[C@@H]3OP(O)(=S)OC[C@H]3O[C@@H](n4cc(C)c(=O)[nH]c4=O)C[C@@H]3OP(O)(=S)OC[C@H]3O[C@@H](n4cnc5c(=O)[nH]c(N)nc54)[C@H](O)[C@@H]3OP(O)(=S)OC[C@H]3O[C@@H](n4ccc(N)nc4=O)[C@H](O)[C@@H]3O)[C@@H](COP(O)(=S)O[C@H]3[C@@H](O)[C@H](n4ccc(N)nc4=O)O[C@@H]3COP(O)(=S)O[C@H]3C[C@H](n4cc(C)c(=O)[nH]c4=O)O[C@@H]3COP(O)(=S)O[C@H]3[C@@H](O)[C@H](n4cnc5c(=O)[nH]c(N)nc54)O[C@@H]3COP(O)(=S)O[C@H]3[C@@H](O)[C@H](n4cnc5c(=O)[nH]c(N)nc54)O[C@@H]3COP(O)(=S)O[C@H]3[C@@H](O)[C@H](n4cnc5c(N)ncnc54)O[C@@H]3COP(O)(=S)OCCCC(=O)N[C@H](CCCCN)C(=O)N[C@@H](CCCCN)C(=O)N[C@H](CCCCN)C(=O)N[C@@H](CCCCN)C(=O)N[C@H](CCCCN)C(=O)N[C@@H](CCCCN)C(=O)N[C@H](CCCCN)C(=O)N[C@@H](CCCCN)C(=O)NCCCCCCO)O2)c(=O)[nH]c1=O` (some centres undefined) has an inhibition at 0.06 µM (SH-SY5Y [1]) of 65% and a Drug uptake (SH-SY5Y [3]) of 11%.
